Data reported in ChEMBL document CHEMBL1140328, “Synthesis and mechanism of action studies of a series of norindenoisoquinoline topoisomerase I poisons reveal an inhibitor with a flipped orientation in the ternary DNA-enzyme-inhibitor complex as determined by X-ray crystallographic analysis” (2005).

Key:
[1] = Concentration required to inhibit the growth of human Ovarian OVCAR cells; format: functional
Outline: (§1)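 NCI screen of about 55 human cancer cell lines; GI50 per cell line over a test range of 10⁻⁸ to 10⁻⁴ M. Mean graph midpoint is the average GI50 across all lines tested, with values outside the range set to 10⁻⁸ or 10⁻⁴ M.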

[2] = Concentration required to inhibit the growth of human ProstateDU-145 cells; format: functional; conditions: DU-145; outline: as §1
[3] = Concentration required to inhibit the growth of human Melanoma UACC-62 cells; format: functional; outline: as §1
[4] = Concentration required to inhibit the growth of human Breast MDA-MB-435 cells; format: functional; outline: as §1
[5] = Concentration required to inhibit the growth of human Colon […] cells; format: functional; outline: as §1
[6] = target: T1, DNA topoisomerase 1 (Homo sapiens) (UniProt P11387); assay: Topoisomerase-I mediated DNA Cleavage activity at 30 degree C for 30 min relative to NSC 314622; Range = 25-75%
T1 sequence (whole entry): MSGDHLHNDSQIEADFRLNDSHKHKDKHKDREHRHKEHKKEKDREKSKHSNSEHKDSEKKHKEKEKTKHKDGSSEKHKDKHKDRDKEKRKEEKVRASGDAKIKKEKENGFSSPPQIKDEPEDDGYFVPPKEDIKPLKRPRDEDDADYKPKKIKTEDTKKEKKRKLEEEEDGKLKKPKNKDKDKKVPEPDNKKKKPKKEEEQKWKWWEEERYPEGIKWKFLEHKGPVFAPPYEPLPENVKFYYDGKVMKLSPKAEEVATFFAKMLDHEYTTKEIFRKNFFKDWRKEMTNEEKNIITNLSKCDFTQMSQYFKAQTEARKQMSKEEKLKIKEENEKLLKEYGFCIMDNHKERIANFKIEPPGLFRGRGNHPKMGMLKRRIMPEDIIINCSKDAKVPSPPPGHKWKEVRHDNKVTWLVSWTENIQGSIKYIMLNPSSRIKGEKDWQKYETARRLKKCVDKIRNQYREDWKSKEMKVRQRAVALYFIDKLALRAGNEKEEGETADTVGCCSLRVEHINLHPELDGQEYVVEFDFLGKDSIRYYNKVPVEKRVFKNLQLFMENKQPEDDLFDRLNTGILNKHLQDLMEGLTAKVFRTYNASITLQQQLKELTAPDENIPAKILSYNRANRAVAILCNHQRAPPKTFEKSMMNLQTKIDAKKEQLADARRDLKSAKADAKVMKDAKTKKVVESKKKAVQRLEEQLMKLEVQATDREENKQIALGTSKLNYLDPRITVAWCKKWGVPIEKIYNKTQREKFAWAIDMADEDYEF

[7] = Concentration required to inhibit the growth of human CNSSF-539 cells; format: functional; outline: as §1
[8] = Concentration required to inhibit the growth of human Lung HOP-62 cells; format: functional; outline: as §1
[9] = Concentration required to inhibit the growth of human Renal SN12C cells; format: functional; outline: as §1
[10] = Concentration required to inhibit the growth of human Prostate DU-145 cells; format: functional; outline: as §1
[11] = target: T1, DNA topoisomerase 1 (Homo sapiens); assay: Topoisomerase-I mediated DNA Cleavage activity at 30 degree C for 30 min relative to NSC 314622; Range = 75-175%
[12] = Concentration required to inhibit the growth of human prostate DU-145 cells; format: functional; outline: as §1
[13] = Concentration required to inhibit the growth of human LungHOP-62 cells; format: functional
Outline: (§2)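 Assayed in the National Cancer Institute screen, a panel of approximately 55 human cancer cell lines. Compounds were tested over a concentration range of 10⁻⁸ to 10⁻⁴ molar, and growth inhibition was expressed as GI₅₀ for each cell line.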

[14] = Concentration required to inhibit the growth of human ColonHCT-11 cells; format: functional; outline: as §2
[15] = Concentration required to inhibit the growth of human OvarianOVCAR cells; format: functional; outline: as §1

Row | SMILES | Cleavage [6] | Cleavage [11] | GI50 [1] | GI50 [2] | GI50 [3] | GI50 [4] | GI50 [5] | GI50 [7] | GI50 [8] | GI50 [9] | GI50 [10] | GI50 [12] | GI50 [13] | GI50 [14] | GI50 [15]
1 | COc1cc2c(c(OC)c1OC)-c1ncc3cc4c(cc3c1C2)OCO4 |  |  | 15.5 µM |  | 19.3 µM | 13.2 µM | 18.8 µM |  | 21.7 µM | 13.4 µM | 23.2 µM |  |  |  | 
2 | COc1cc2c3c(n(C)c(=O)c2cc1OC)-c1cc2c(cc1C3=O)OCO2 | 75% |  | 73 µM |  | 4.2 µM | 96 µM | 35 µM |  | 1.3 µM | 68 µM | 37 µM |  |  |  | 
3 | CC[C@@]1(O)C(=O)OCc2c1cc1n(c2=O)Cc2cc3ccccc3nc2-1 [CAMPTOTHECIN] |  |  |  |  |  |  |  | 0.01 µM |  |  |  |  | 0.01 µM | 0.03 µM | 0.22 µM
4 | COc1cc2c(c(OC)c1OC)-c1ncc3c(OC)c(OC)c(OC)cc3c1C2 | 75% |  | 21.5 µM |  | 21.1 µM | 23 µM | 27.8 µM |  | 28.5 µM | 20.3 µM | 29.6 µM |  |  |  | 
5 | COc1cc2c(cc1OC)-c1ncc3cc(OC)c(OC)c(OC)c3c1C2 |  |  | 15.9 µM |  | 7.42 µM | 16.2 µM | 31.8 µM | 14 µM | 34.8 µM | 14.4 µM | 21.7 µM |  |  |  | 
6 | COc1cc2c(cc1OC)-c1ncc3c(OC)ccc(OC)c3c1C2 |  |  | 15.4 µM |  | 18 µM | 23.4 µM | 17.8 µM | 14 µM | 21.4 µM | 14.8 µM | 28.1 µM |  |  |  | 
7 | COc1cc2c(c(OC)c1OC)-c1ncc3cc(OC)c(OC)c(OC)c3c1C2 |  |  |  |  | 17.4 µM | 20.8 µM | 33.5 µM |  | 35.4 µM | 17.6 µM | 26.6 µM |  |  |  | 19.1 µM

Now from value to compound, other results behind:

Row | Cleavage [6] | Cleavage [11] | SMILES | GI50 [1] | GI50 [2] | GI50 [3] | GI50 [4] | GI50 [5] | GI50 [7] | GI50 [8] | GI50 [9] | GI50 [10] | GI50 [12] | GI50 [13] | GI50 [14] | GI50 [15]
8 | 75% |  | COc1cc2cnc3c(c2c(OC)c1OC)Cc1cc2c(cc1-3)OCO2 | 0.403 µM | > 100 µM | 0.439 µM | 0.178 µM | 0.0694 µM | 0.869 µM | 0.234 µM | 0.602 µM |  |  |  |  | 
9 | 75% |  | COc1ccc(OC)c2c3c(ncc12)-c1cc2c(cc1C3)OCO2 | 26.9 µM |  | > 100 µM | > 100 µM | 0.249 µM |  | < 0.01 µM | > 100 µM | 48.4 µM |  |  |  | 
10 | 75% |  | c1c2c(cc3c1OCO3)-c1ncc3cc4c(cc3c1C2)OCO4 | 0.0232 µM |  | 0.19 µM | < 0.01 µM | 0.283 µM | 0.598 µM | 0.227 µM | 0.0414 µM |  |  |  |  | 
11 |  | 175% | COc1cc2cnc3c(c2cc1OC)Cc1cc2c(cc1-3)OCO2 |  |  | < 0.01 µM | < 0.01 µM | > 100 µM | < 0.01 µM | 0.0721 µM | > 100 µM | 0.0281 µM |  |  |  | 
12 | 75% |  | COc1cc2c3c(ncc2c(OC)c1OC)-c1cc2c(cc1C3)OCO2 |  |  |  | > 100 µM | 22.1 µM |  |  |  |  | 26.9 µM |  |  | 
13 | 75% |  | COc1cc2c(cc1OC)-c1ncc3cc(OC)c(OC)cc3c1C2 | > 50 µM |  | > 50 µM | > 50 µM | > 50 µM | > 50 µM |  | > 50 µM | > 50 µM |  |  |  | 
14 | 75% |  | COc1cc2c(cc1OC)-c1ncc3c(OC)c(OC)c(OC)cc3c1C2 | 0.529 µM |  | 3.84 µM |  | 8.81 µM |  | 16 µM |  |  |  |  |  | 
15 |  | 175% | COc1cc2c(cc1OC)-c1ncc3cc4c(cc3c1C2)OCO4 | 61.2 µM |  | > 100 µM | 63.4 µM | 11.1 µM | 23.4 µM |  | > 100 µM | 25.3 µM |  |  |  | 
